Compounds with a hit are over-represented: about 3.3% of the library has one in this group of screens.
M18AAP inhibitor: PfM18AAP enzyme inhibition; recombinant PfM18AAP, H-Glu-NHMec fluorogenic cleavage; inhibition, % at 7.35 µM; 290,000 compounds, 1.2% hits;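 active means inhibition above the campaign mean inhibition over all tested compounds plus 3 SD, cut at about 28% in these data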;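 further: 0% = plate median of test compound wells and 100% = 2 mM ZnCl2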
Lipid droplet: hepatic lipid droplet formation modulation. AML12 mouse hepatocytes, oleate lipid droplets, BODIPY imaging. inhibition, % at 6.5 µM. 240,000 compounds, 0.4% hits. AID 1656;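 active means lipid droplet intensity inhibited by at least 50%, with more than 500 cells counted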
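Material – AML12 mouse liver cells · Also added – oleate loading, 100 µM · Compound dosing – 6.5 µM single-point dosing · Times – overnight treatment with compound plus oleate · Measured by – fluorescence imaging, 20x objective, two fields per well · Read-out – percent inhibition of filter-corrected integrated lipid droplet intensity per well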
sPLA2-III inh: Blocks human group III sPLA2 activity; 370,000 compounds, 0.56% hits; Q9NZ20; inhibition, % at 12.2 µM; QFRET BODIPY PC-A2 liposome hydrolysis, fluorescence;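 active means inhibition above mean plus 3 SD of compounds lying within the high and low control bounds, cut at about 19% in these data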;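 further: 0% = median of test compound wells and 100% = no enzyme DMSO wells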
Arrestin-AP2 inh: human beta-arrestin and AP2 interaction inhibition. AID 504490. 340,000 compounds, 0.31% hits. inhibition, % at 10 µM. FITC-arrestin peptide / GST-AP2 beads, flow cytometry; AP2 beta2 appendage carries R879A mutation;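 active means inhibition above a set limit, near 3 SD of compounds lacking own fluorescence, cut at about 54% in these data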;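 further: plate controls were DMSO wells for no effect and 5 µM unlabelled arrestin peptide for full effect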
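system = GST-tagged AP2 beta2-adaptin appendage (R879A) on 4 µm glutathione beads | reagent = FITC-labelled arrestin peptide probe, 50 nM final | schedule = compound with beads 12 min RT, then probe 1 h RT | signal = HyperCyt-sampled flow cytometry, FL1 channel, ex 488/em 535 nm | read-out = percent response from loss of bead-bound FITC fluorescence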
HTR2A ag: mouse HTR2A agonism via beta-arrestin recruitment. CHO-K1 mHTR2A beta-arrestin complementation, luminescence; percent of 30 µM serotonin response. activation, % at 7.6 µM. 360,000 compounds, 0.66% hits;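 active means activation above a run cutoff, the mean activation of all tested compounds plus 3 SD, cut at about 14% in these data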;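 further: 0% = plate median of compound wells and 100% = 30 µM serotonin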
CendR NRP1 mod: modulators of CendR peptide binding to human neuropilin-1. O14786. 360,000 compounds, 0.85% hits. inhibition, % at 25 µM. FAM-RPARPAR peptide binding to NRP-1, fluorescence polarization;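 active means inhibition or corrected inhibition above about 18%, plus a signal ratio from 0.5 to 1.5, limit read from the data, passing the limit was not always enough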
Arr AP2 CP1: inhibitors of human beta-arrestin and AP2 interaction; shares compounds with Arrestin-AP2 inh; GST-AP2 beads, FITC arrestin peptide binding, flow cytometry; GST-fused beta2-adaptin appendage, R879A mutant; 1,300 compounds, 2% hits; inhibition, % at 10 µM;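 active means inhibition above a set limit, roughly 3 SD of non-fluorescent compound noise, cut at about 38% in these data; inactive means inhibition at or below that limit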;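 further: loss of bead fluorescence from 50 nM FITC arrestin peptide bound to appendage; 0% = negative control wells and 100% = excess unlabelled arrestin peptide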
GST GSH counter: GST-GSH bead binding interference, counter-screen. GST-fluorescein binding to GSH beads, fluorescence. inhibition, % at 10 µM. shares compounds with Arrestin-AP2 inh. 1,300 compounds, 2% hits;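 active means inhibition above 50%, about 3 SD of the inhibition seen with non-fluorescent compounds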;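 further: fluorescein maleimide labelled GST captured on 4 micron glutathione beads; higher means more loss of bead fluorescence from quenching or blocked binding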
Starred values were filed as active, the others as inactive; . = no result shown.

SMILES	M18AAP inhibitor	Lipid droplet	sPLA2-III inh	Arrestin-AP2 inh	HTR2A ag	CendR NRP1 mod	Arr AP2 CP1	GST GSH counter
O=C1CC(C(=O)O)C(c2ccccc2)c2ccccc21 (stereo not given)	.	.	-3	55*	10	8	4	11
Cc1cc(/C=N/n2cnnc2)c(C)n1-c1ccc(Cl)cc1	7	-14	17	15	1	12	.	.
CCOC(=O)CC1C(=O)NCCN1S(=O)(=O)c1ccc(F)cc1 (stereo not given)	0	14	-1	12	-3	5	.	.
OCCCNc1c2ccccc2nc2ccccc12	-8	.	-3	3	-1	16	.	.
CC1CN(C)C(C)c2c1oc1ccc(N)cc21 (stereo not given)	2	1	5	0	2	0	.	.
Cn1c(SCC(=O)NC2CCCC2)nnc1-c1ccccn1	-13	22	5	60*	2	2	-14	-9
Cc1cn([C@H]2C[C@H](O)[C@@H](CCC(=O)NCCc3cccs3)O2)c(=O)[nH]c1=O	.	.	7	.	0	-5	.	.
O=C1C2C3C=CC(C3)C2C(=O)N1c1ncn[nH]1 (stereo not given)	9	.	2	9	0	-9	.	.
CC(=O)N1N=C(c2ccc(Br)cc2)CC1c1cn(C)c2ccccc12 (stereo not given)	-2	24	-10	55*	2	-11	-6	.
O=C(N=c1ccn(-c2nc3ccccc3nc2NS(=O)(=O)c2ccccc2)cc1)c1cccs1	-4	-18	-3	58*	2	-43	-11	60*
COc1ccc(OC)c(-c2csc(NC(=O)CN3C(=O)NC4(CCCC4)C3=O)n2)c1	.	.	-16	68*	-3	-10	1	-1
CC[C@@]12C(=O)N(c3ccc(C)cc3)C(=O)N1[C@H](c1cccc(C)c1)[C@@H]1C(=O)N(Cc3ccccc3)C(=O)[C@@H]12	.	.	-1	1	5	9	.	.
CCCN1CCN(C(=S)NCc2ccc(Cl)cc2)CC1	-2	2	4	-16	-6	3	.	.
CCCCN(C(=O)CSCc1ccc(C)cc1)c1c(N)n(CCC)c(=O)[nH]c1=O	1	7	2	-5	2	11	.	.
COc1ccc(Cl)cc1NC(=O)NCCN1CCNC1=O	-1	-36	-5	60*	-5	1	8	-2
Fc1ccc(-c2cnn3c(-c4ccncc4)ccnc23)cc1	-8	-10	9	-4	-2	-8	.	.
CC(C)CNC(=O)c1cc(S(=O)(=O)N2CCOCC2)ccc1N1CCCC1	6	-1	0	55*	8	3	9	-6
C=CCNc1nc(C(=O)OCC(=O)c2ccc(F)cc2)cs1	.	.	-11	23	-7	-6	.	.
O=C(OCc1nnc(-c2ccccc2)o1)c1ccc([N+](=O)[O-])s1	.	.	6	70*	4	-24	15	-4
COc1ccc(O)c(/C=N/NC(=S)NCCc2ccccc2)c1	24	4	18	-7	1	8	.	.
C[C@@H](NC(=O)C[C@H]1CC[C@H]2[C@@H](COc3ccc(NC(=O)Nc4ccccc4)cc3C(=O)N2C)O1)c1ccccc1	.	.	-19	.	.	.	.	.
O=C(/C=C/c1cccs1)N1CCCCC1	-3	13	0	5	-1	-5	.	.
C[C@H](CO)N1C[C@H](C)[C@@H](CN(C)C(=O)c2ccccc2)Oc2cc(C#C[C@@H](C)O)ccc2S1(=O)=O	.	.	8	.	9	-4	.	.
